Test results as given in ChEMBL document CHEMBL1914453, “1,1-Diarylalkenes as anticancer agents: dual inhibitors of tubulin polymerization and phosphodiesterase 4” (Bioorg Med Chem, 2011).

Legend:
[1] = Ratio of IC50 for human PDE4 expressed in U937 cells to IC50 for human HCT116 cells; design: species or system HCT-116
[2] = test system: HCT-116; assay: Cytotoxicity against human HCT116 cells assessed as reduction of [3H]thymidine incorporation after 72 hrs by scintillation counting; format: functional, cell-based
How it was run: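 HCT-116 cells were seeded 24 h before compound and treated with serial dilutions in triplicate for 72 h at 37 °C. [³H]thymidine (1 µCi per well) was added for the last 6 h, and incorporation was read by scintillation counting. IC50 came from nonlinear sigmoidal regression (top 100%, bottom 0%, variable slope). Values are means of at least three independent determinations, with SEM from the individual IC50s.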

[3] = biological target: Phosphodiesterase 4 (Homo sapiens, UniProt P27815+Q08499+Q07343+Q08493); assay: Inhibition of human PDE4 expressed in U937 cells using [3H]cAMP as substrate after 30 mins; settings: u-937
How it was run: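 PDE4 was purified from U937 human monocytic cells by gel filtration. Reactions ran in 50 mM Tris–HCl pH 7.5 with 5 mM MgCl₂, 1 µM cAMP and 10 nM [³H]-cAMP for 30 min at 30 °C. They were stopped by boiling, treated with snake venom (1 mg/ml) and separated on ion-exchange resin. Substrate consumption stayed below 15%. IC50 values are means of at least three determinations, with SEM.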

[4] = test system: PBMC; assay: Inhibition of LPS-induced TNFalpha production in human PBMC preincubated 1 hr prior to LPS stimulation measured after 18 to 20 hrs by ELISA; format: functional, cell-based
How it was run: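 PBMC were isolated by Ficoll-Hypaque density centrifugation and plated at 2 × 10⁵ cells in triplicate. Compounds in DMSO (0.25% final) were added 1 h before stimulation with LPS from S. abortus equi at 1 ng/ml. After 18–20 h at 37 °C in 5% CO₂, supernatant TNF-α was measured by ELISA. IC50 values are means of at least three determinations.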

[5] = test system: Plasma; assay: Stability in human plasma assessed as formation of (E/Z)-3-(3-Amino-4-methoxyphenyl)-3-(3-ethoxy-4- methoxyphenyl)acrylonitrile by LC-MS/MS analysis; format: ADME, cell-free
How it was run: (§1)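 Analogs were incubated in human plasma at 37 °C and sampled at 0, 0.5, 1, 2, 3, 4, 6, 8 and 24 h. Samples were quenched in acetonitrile with 0.1% formic acid and internal standard, centrifuged, and analysed by LC–MS/MS in MRM mode on a C18 monolithic column with an aqueous acetonitrile/0.1% formic acid gradient. Percentage remaining was taken from analyte/IS peak-area ratios relative to time zero.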

[6] = Inhibition of tubulin polymerization at 5 uM after 60 mins by spectrophotometry
[7] = Inhibition of tubulin polymerization at 10 uM after 60 mins by spectrophotometry
[8] = Stability in human plasma assessed as half life by LC-MS/MS analysis; format: ADME, cell-free; how it was run: as §1
[9] = Solubility of the compound at pH 5 after 4 hrs by UV-Vis spectrophotometry; format: physicochemical; settings: buffer
How it was run: (§2)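 A suspension of about 1 mg/mL (0.5 mL) in pH 5.0 or pH 7.4 buffer was stirred at 400 rpm for 4 h and then filtered. Concentration was determined by UV-vis plate reading (200–400 nm) against standard curves for each compound. Replicate measurements were made at pH 5.0.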

[10] = Solubility of the compound at pH 7.4 after 4 hrs by UV-Vis spectrophotometry; format: physicochemical; settings: buffer; how it was run: as §2
[11] = test system: Mus musculus; assay: Toxicity in SCID mouse xenografted with human HCT116 cells assessed as reduction in body weight at 20 mg/kg, ip once daily measured after day 19 relative to control; format: organism-based, HCT-116; design: dose 20 mg/kg, route intraperitoneal; scale not given: the % may be the effect or the level left; settings: in vivo
How it was run: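 SCID mice carrying s.c. HCT-116 tumors were dosed ip at 20 mg/kg once daily in CMC-Tween vehicle (0.5% carboxymethylcellulose, 0.25% Tween 80) from day 8. Health was monitored daily and body weights were compared with the vehicle group.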

[12] = test system: HCT-116; assay: Antitumor activity against human HCT116 cells xenografted in SCID mouse assessed as tumor growth inhibition at 20 mg/kg, ip once daily measured twice weekly relative to control; settings: HCT-116, ip, 24 h, read-out: GI
[13] = test system: HCT-116; assay: Antitumor activity against human HCT116 cells xenografted in SCID mouse assessed as tumor growth inhibition at 5 mg/kg, ip once every 4 days measured twice weekly relative to control; format: functional; settings: HCT-116, ip, 96 h, route intraperitoneal, read-out: GI
How it was run: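 Female SCID mice, 6–8 weeks old, inoculated s.c. in the right hind leg with 2 × 10⁶ HCT-116 cells in sterile PBS. On day 8, mice with 75–125 mm³ tumors were randomized and dosed ip in CMC-Tween vehicle (0.5% carboxymethylcellulose, 0.25% Tween 80 in water). Tumors were measured twice weekly by caliper, volume W² × L / 2, and compared with vehicle.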

Compound | Ratio IC50 [1] | IC50 [2] | IC50 [3] | IC50 [4] | Stability [5] | inhibition [6] | inhibition [7] | half-life [8] | solubility at 4 h [9] | solubility at 4 h [10] | Activity [11] | inhibition in vivo at 20 mg/kg [12] | inhibition in vivo at 5 mg/kg [13]
COc1cc(OC)cc(C(=C(C)C)c2ccc(OC)c(O)c2)c1 | 10 | 970 nM | > 10000 nM | 7000 nM |  |  |  |  |  |  |  |  | 
CCOc1cc(C(=CC#N)c2ccc(OC)c(NC(=O)CN)c2)ccc1OC.Cl |  | 93 nM | 400 nM | 31 nM | Stable | 59% | 70% | 56 h | 356 µg/mL | 205 µg/mL | 15% | 64% | 
CCc1c2c(nc3ccc(OC(=O)N4CCC(N5CCCCC5)CC4)cc13)-c1cc3c(c(=O)n1C2)COC(=O)[C@]3(O)CC [IRINOTECAN] |  |  |  |  |  |  |  |  |  |  |  |  | 85%
